Key:
[1] = In vivo activity against vaginal candidoses in rats, measured as the ratio of animals cured/animals infected (C/I) at dose 0.63 mg/kg; 1/6; format: functional
[2] = In vivo activity against microsporosis guinea pig, measured as the ratio of animals cured/animals infected (C/I) at dose 2.5 mg/kg; 4/6; format: functional
[3] = In vivo activity against microsporosis guinea pig, measured as the ratio of animals cured/animals infected (C/I) at dose 1.25 mg/kg; 0/4; format: functional
[4] = In vivo activity against microsporosis guinea pig, measured as the ratio of animals cured/animals infected (C/I) at dose 10 mg/kg; 2/2; format: functional
[5] = In vivo activity against vaginal candidoses in rats, measured as the ratio of animals cured/animals infected (C/I) at dose 2.5 mg/kg; 3/6; format: functional
[6] = In vivo activity against vaginal candidoses in rats, measured as the ratio of animals cured/animals infected (C/I) at dose 1.25 mg/kg; 1/2; format: functional
Microsporum canis = assay: In vitro antifungal activity against Microsporum canis; format: functional
Method in brief: (§1)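 Fungal growth-inhibition screen (Godefroi method) against dermatophytes, yeasts, moulds and other fungi. The value is the lowest concentration (µg/mL) giving total inhibition of growth, tested up to 100 µg/mL.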

Trichophyton benhamiae = assay: In vitro antifungal activity against Trichophyton mentagrophytes; format: functional, Arthroderma benhamiae; method in brief: as §1
Trichophyton rubrum = assay: In vitro antifungal activity against Trichophyton rubrum; format: functional; method in brief: as §1
Cryptococcus neoformans = assay: In vitro antifungal activity against Cryptococcus neoformans; format: functional; method in brief: as §1
Phialophora verrucosa = assay: In vitro antifungal activity against Phialophora verrucosa; format: functional; method in brief: as §1
Candida tropicalis = assay: In vitro antifungal activity against Candida tropicalis; format: functional; method in brief: as §1
[7] = In vivo activity against microsporosis guinea pig, measured as the ratio of animals cured/animals infected (C/I) at dose 20 mg/kg; C/I = 1/6
Sporothrix schenckii = assay: In vitro antifungal activity against Sporothrix schenck ii; format: functional; method in brief: as §1
[8] = In vitro antifungal activity against Mucor sp; format: functional; method in brief: as §1
[9] = In vivo activity against vaginal candidoses in rats, measured as the ratio of animals cured/animals infected (C/I) at dose 2.5 mg/kg; C/I = 0/2; format: functional
Saprolegnia = assay: In vitro antifungal activity against Saprolegnia sp; format: functional; method in brief: as §1
Aspergillus fumigatus = assay: In vitro antifungal activity against Aspergillus fumigatus; format: functional; method in brief: as §1
Candida albicans = assay: In vitro antifungal activity against Candida albicans; format: functional; method in brief: as §1
[10] = In vivo activity against vaginal candidoses in rats, measured as the ratio of animals cured/animals infected (C/I) at dose 10 mg/kg; C/I = 3/4; format: functional
[11] = In vivo activity against microsporosis guinea pig, measured as the ratio of animals cured/animals infected (C/I) at dose 10 mg/kg; C/I = 0/2; format: functional
[12] = In vivo activity against microsporosis guinea pig, measured as the ratio of animals cured/animals infected (C/I) at dose 20 mg/kg; C/I = 2/2; format: functional
[13] = In vivo activity against vaginal candidoses in rats, measured as the ratio of animals cured/animals infected (C/I) at dose 10 mg/kg; C/I = 6/6; format: functional
[14] = In vivo activity against microsporosis guinea pig, measured as the ratio of animals cured/animals infected (C/I) at dose 2.5 mg/kg; C/I = 0/5; format: functional
[15] = In vivo activity against microsporosis guinea pig, measured as the ratio of animals cured/animals infected (C/I) at dose 10 mg/kg; C/I = 1/8; format: functional
[16] = In vivo activity against microsporosis guinea pig, measured as the ratio of animals cured/animals infected (C/I) at dose 1.25 mg/kg; C/I = 0/6; format: functional
Rattus norvegicus = assay: In vivo activity against vaginal candidoses in rats, measured as the ratio of animals cured/animals infected (C/I) at dose 1.25 mg/kg; C/I = 9/10; format: functional
[17] = In vivo activity against vaginal candidoses in rats, measured as the ratio of animals cured/animals infected (C/I) at dose 0.63 mg/kg; C/I = 3/10; format: functional
[18] = In vivo activity against vaginal candidoses in rats, measured as the ratio of animals cured/animals infected (C/I) at dose 2.5 mg/kg; C/I = 9/10; format: functional

SMILES	Inhibition (Trichophyton benhamiae) [µg/mL]	Inhibition (Trichophyton rubrum) [µg/mL]	Inhibition (Cryptococcus neoformans) [µg/mL]	Inhibition (Phialophora verrucosa) [µg/mL]	Inhibition (Candida tropicalis) [µg/mL]	Inhibition (Sporothrix schenckii) [µg/mL]	Inhibition [8] [µg/mL]	C/I ratio [9]	Inhibition (Microsporum canis) [µg/mL]	Inhibition (Saprolegnia) [µg/mL]	Inhibition (Aspergillus fumigatus) [µg/mL]	Inhibition (Candida albicans) [µg/mL]	also measured
C=CCn1ncn(-c2ccc(N3CCN(c4ccc(OC[C@@H]5COC(Cn6cncn6)(c6ccc(Cl)cc6Cl)O5)cc4)CC3)cc2)c1=O (stereo partly drawn)	–	–	–	–	–	–	–	–	–	–	–	–	C/I ratio [1]: 1; C/I ratio [2]: 0.667; C/I ratio [3]: 0; C/I ratio [4]: 2; C/I ratio [5]: 0.5; C/I ratio [6]: 1; Lowest level of total inhibition (Microsporum canis): > 100 µg/mL
CCCCn1ncn(-c2ccc(N3CCN(c4ccc(OC[C@@H]5COC(Cn6cncn6)(c6ccc(Cl)cc6Cl)O5)cc4)CC3)cc2)c1=O (stereo partly drawn)	100	>100	>100	>100	>100	>100	>100	0	>100	>100	>100	>100	C/I ratio [7]: 1
Cc1nn(C)c(=O)n1-c1ccc(N2CCN(c3ccc(OC[C@@H]4COC(Cn5ccnc5)(c5ccc(Cl)cc5Cl)O4)cc3)CC2)cc1 (stereo partly drawn)	10	100	>100	>100	> 100	>100	>100	0	100	>100	100	100	C/I ratio [10]: 0.75; C/I ratio [11]: 0; C/I ratio [12]: 2
CCCn1ncn(-c2ccc(N3CCN(c4ccc(OC[C@@H]5COC(Cn6cncn6)(c6ccc(Cl)cc6Cl)O5)cc4)CC3)cc2)c1=O (stereo partly drawn)	100	1	100	>100	100	>100	>100	–	>100	>100	>100	>100	C/I ratio [13]: 6; C/I ratio [14]: 0; C/I ratio [15]: 1; C/I ratio [16]: 0; C/I ratio (Rattus norvegicus): 0.9; C/I ratio [17]: 0.3; C/I ratio [18]: 9
